# AI-2 QS modul – Vibrio harveyi AI-2 quorum sensing modulators, primary screen, JMH597 strain, luminescence/OD600 ratio; Vibrio harveyi JMH597 AI-2 luminescence/OD600 ratio, 9 h; stronger effect = lower value; strain lacks LuxN and CqsS sensors; 0 = neutral-control median; activity change, % at 7.5 µM; 0.4% of 300,000 active; AID 2094, 2009; in the data active means activity change below about -75%, passing the limit was not always enough; inconclusive means no clear call, values can overlap the other calls;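 further: luminescence divided by OD600 gain over 9 h not by final OD600 alone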
# HDAC3 inhib – HDAC3 deacetylase inhibitors, primary screen, biochemical, fluorescence, cell-free homogeneous | recombinant HDAC3, fluorogenic peptide/trypsin coupled | inhibition, % at 8.3 µM | 0.15% of 320,000 active | AID 2718, 2010; in the data active means inhibition above about 26%, passing the limit was not always enough; inconclusive means no clear call, values can overlap the other calls
# Target sequence (O15379 whole entry, looked up): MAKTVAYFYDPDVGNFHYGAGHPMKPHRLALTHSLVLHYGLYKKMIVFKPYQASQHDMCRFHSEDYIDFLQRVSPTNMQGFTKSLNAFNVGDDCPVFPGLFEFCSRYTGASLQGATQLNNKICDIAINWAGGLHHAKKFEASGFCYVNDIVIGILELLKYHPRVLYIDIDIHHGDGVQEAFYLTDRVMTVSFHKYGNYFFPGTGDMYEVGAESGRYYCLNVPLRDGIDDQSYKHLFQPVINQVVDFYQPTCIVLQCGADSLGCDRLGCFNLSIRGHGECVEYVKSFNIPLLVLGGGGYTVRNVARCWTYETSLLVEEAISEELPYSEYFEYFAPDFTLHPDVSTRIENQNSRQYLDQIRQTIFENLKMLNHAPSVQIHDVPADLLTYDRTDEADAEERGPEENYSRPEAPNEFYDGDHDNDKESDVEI
# Efflux pump mplx – inhibitors of Candida efflux pumps in yeast, primary screen, S. cerevisiae, Nile Red, multiplex; S. cerevisiae Candida pump triplex; AID 485275, 2010; inhibition, % at 10 µM; 0.44% of 330,000 active;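 active means plate passing quality check with inhibition over a set limit, or well fluorescence over plate mean plus 4 SD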;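 further: Nile Red retained in pooled yeast measured as flow cytometry median fluorescence; higher means more Nile Red kept so more efflux inhibition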
# PolyA inhibitor – polyadenylation inhibitors in yeast reporter cells, primary screen, luminescence, S. cerevisiae; S. cerevisiae SKY197-pL101 polyadenylation reporter, beta-gal luminescence; efflux-impaired pdr1/pdr3 knockout yeast; score 100 = 6 SD above DMSO; activity score, % at 12 µM; 0.02% of 300,000 active;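 active means lowest replicate activity score at least 50, where 100 means six control SD above control mean; inconclusive means lowest score under 50 but half or more replicates reach 50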;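 further: yeast exposed to compound for 9 h at 30 °C; higher score means more reporter readthrough which indicates perturbed polyadenylation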
# T cruzi inh – inhibitors of intracellular T. cruzi growth, primary screen, luminescence, NIH3T3 host cells; AID 1885, 2009; inhibition, % (test concentration not listed); T. cruzi beta-gal in NIH3T3, 90 h; 1.4% of 300,000 active;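 active means mean inhibition across valid replicates above about 55%, limit read from the data; inconclusive means mean below that limit but half or more replicates reach it; inactive means mean below it, under half of replicates reach it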;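 further: signal also drops with host cell toxicity which is not excluded here; higher percent means less beta-gal luminescence so fewer parasites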
#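 System: Mouse NIH/3T3 fibroblasts infected with β-gal-expressing T. cruzi Tulahuen C4 | Quantity: NIH/3T3 cells, 5,000 per well | Reagent: 5000 reporter trypomastigotes per well | Dosing: Compound pinned at 50 nL/well, DMSO | Schedule: 3 h host attachment, then at least 90 h co-culture | Detection: GalScreen luminescence, 60 min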
# Numbers stand for hits; n = inactive; u = inconclusive; x = no result given. Sampled rows, rich in hits. Any-hit rate of the full collection: about 2.2%.
SMILES,AI-2 QS modul,HDAC3 inhib,Efflux pump mplx,PolyA inhibitor,T cruzi inh
COc1ccc(NC(=O)c2cccc(Oc3ccc([N+](=O)[O-])cc3Cl)c2)cc1,n,n,n,n,n
Cc1ccccc1OCCn1cnc2cc([N+](=O)[O-])ccc2c1=O,n,n,n,n,60
COc1cccc(-n2c(CN3CCN(c4cccc(C)c4)C(C)C3)nc3ccc([N+](=O)[O-])cc3c2=O)c1 (stereo not drawn),n,n,n,n,59
Cc1cc2cc(CN3C(=O)c4ccccc4C3=O)ccc2n1C,n,n,n,n,83
Cc1ccc(S(=O)(=O)/N=C(/Nc2cccc3ccccc23)c2ccc(F)cc2)cc1,n,n,n,n,n
CCN(Cc1nc2cc(Cl)ccc2c(=O)[nH]1)C(=O)c1cccc(NC(=O)c2cccs2)c1,x,n,n,x,x
COC(=O)CSc1nnc([C@H](Cc2ccccc2)NC(=O)OC(C)(C)C)o1,n,n,n,n,n
O=C(Cn1cnc2cc([N+](=O)[O-])ccc2c1=O)Nc1cccc2ccccc12,n,n,n,n,n
Cc1ccc(NC2=C/C(=N/S(=O)(=O)c3cccs3)c3ccccc3C2=O)cc1C,n,n,n,n,n
O=C1N=C(N2CCOCC2)S/C1=C/c1ccc(-c2ccc(F)cc2)o1,n,n,n,n,n
CCCCCOC(=O)Nc1nnc(CCC)s1,n,n,n,n,n
Cc1ccc(/C(N)=N/OC(=O)CCc2ccccc2)cc1,-77,n,n,n,n
Cc1cccc(NC(=S)N2CCOCC2)c1C,n,n,n,n,n
CN(CCCNC(=O)CCCOc1cc(=O)n(C)c2ccccc12)Cc1ccccc1,n,n,n,n,71
Cc1cc2oc(=O)cc(CN3CCCCC3C)c2cc1Cl (stereo not drawn),n,n,n,n,n
O=[N+]([O-])c1ccc(S(=O)(=O)Nc2ccc(-c3ccc(N4CCCC4)nn3)cc2)cc1,n,x,n,n,55
COc1ccc(C(=O)Nc2ccccc2)cc1NC(=O)c1ccc([N+](=O)[O-])cc1,x,n,n,n,60.9
Cc1ccccc1NC1=C/C(=N\S(=O)(=O)c2cccs2)c2ccccc2C1=O,n,n,n,n,57
Oc1ccccc1CNc1cnc2ccccc2c1,n,n,n,n,n
Cc1[nH]n2c(=O)c3c(nc2c1-c1ccccc1)CCCC3,n,n,n,n,n
O=c1[nH][nH]c(=S)n1C1CCCCC1,n,32,n,n,n
Cc1cc(C)c(C)c(S(=O)(=O)N[C@@H](C)C(=O)OCC(N)=O)c1C,n,n,n,n,n
NC(=O)C1=C[C@H](c2ccccc2)C[C@H](OCc2ccc(CO)cc2)O1,n,28,n,n,n
Cc1cccc(-c2cc3c(N=O)c4ccccc4c-3n[nH]2)c1,n,n,n,n,62
O=C1NN=C(c2ccc(Cl)cc2)CC1c1cccc(Br)c1 (stereo not drawn),n,n,n,n,n
SMILES,AI-2 QS modul,HDAC3 inhib,Efflux pump mplx,PolyA inhibitor,T cruzi inh
CN1C(=O)CSc2ccc(NC(=O)NCc3ccccc3)cc21,n,n,n,n,n
CC1CC(C)CN(C(=O)C2CCN(S(=O)(=O)c3cccc4cccnc34)CC2)C1 (stereo not drawn),n,n,n,n,n
O=C1[C@H]2[C@@H](c3ccc(Cl)cc3)N3C(=O)N(c4cccc(Br)c4)C(=O)[C@@]3(Cc3ccc(Cl)cc3)[C@H]2C(=O)N1C1CCCCC1,n,n,n,n,65.1
C/C(=N/Nc1ccnc2cc(Cl)ccc12)c1ccc(N)cc1,n,u,n,n,60
CCN(CC)S(=O)(=O)c1ccc(C)c(NC(=O)Cn2cnc3cc([N+](=O)[O-])ccc3c2=O)c1,n,n,n,n,85
Cc1[nH]n(-c2ccccc2)c(=S)c1C=Nc1cccc([N+](=O)[O-])c1,n,55,n,n,n
CCOC(=O)/C(=N\Nc1ccc(Cl)cc1)c1csc(Nc2ccccc2)n1,n,n,n,n,65
Cc1cc(C)c2sc(NNC(=O)c3ccc(S(=O)(=O)N4CCc5ccccc5C4)cc3)nc2c1,n,n,n,n,58.7
Cn1c(-c2ccccc2)c(C(=O)CCl)c2ccccc21,n,x,x,n,71
Cc1cc(C)cc(NC(=O)CSc2nc3c(oc4ccccc43)c(=O)n2-c2ccccc2)c1,n,n,n,n,55
Nc1cc2c3c(cccc3c1)C(=O)N(CCN1CCCC1)C2=O,n,n,n,n,78
O=C(O)CN1C(=O)NC2(CCOc3ccccc32)C1=O (stereo not drawn),n,n,n,n,n
O=c1cc(N2CCCCC2)c(-c2ccccc2)nn1Cc1ccc(F)cc1,n,n,n,n,55
CNC(=O)c1ccc(-n2cccn2)nc1,n,n,n,n,n
COc1ccc(CCNCC(O)Cn2c3ccccc3c3ccccc32)cc1OC (stereo not drawn),n,n,n,n,60.5
O=c1[nH]c(CN2CCN(C/C=C/c3ccccc3)CC2)nc2cc(Cl)ccc12,n,n,n,n,61
CC(C)N1CN(c2ccccc2)C(=S)N(c2ccccc2)C1,n,n,n,n,n
COC(=O)c1sccc1NC(=O)CC1C(=O)NCCN1C(=O)Nc1cc(Cl)ccc1OC (stereo not drawn),n,n,n,n,n
O=C(NCCCN1CCCC1)c1cc2c(Cl)nc3ccccc3c2s1,n,n,n,n,n
CCOC(=O)C1(CCOc2ccccc2)CCN(Cc2cccc3nonc23)CC1,n,n,n,n,57.4
O=C(/C=C/c1cccc(Cl)c1)NCc1ccncc1,n,n,n,n,n
CC(C)NC(=O)NC(=O)COC(=O)Cc1c(F)cccc1Cl,n,n,n,n,n
O=C(Cc1ccccc1)N/N=C/c1cccs1,n,n,n,n,n
CCc1cc(C(=O)NCC2CCCO2)sc1C (stereo not drawn),n,n,n,n,n
CCCCN(C(=O)CSc1nnc2ccccn12)c1c(N)n(Cc2ccccc2)c(=O)[nH]c1=O,n,n,n,n,n
Cc1cccc(Nc2nc(-c3cccs3)cs2)n1,n,n,n,n,n
Cc1cc(N/N=C/c2cccc(Cl)c2)nc(NCc2ccccc2)n1,n,n,n,n,n
Cc1cccc(NC(=O)Cc2coc3ccc4ccccc4c23)n1,n,n,n,n,n
CN(C)CCCNS(=O)(=O)c1ccc(N2CCC(c3ccc(Cl)cc3)=N2)cc1,n,n,n,n,72
COc1ccc2nc(Cl)cc(Cl)c2c1,n,n,n,n,n
